Columns and labels:
[1] = folding enthalpy; higher = less favourable; fluorescence melt of hairpins on a sequencing array, two-state fit; settings: sodium 0.088 M
In short: (§1)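 Melting temperature and folding enthalpy were derived from bootstrapped two-state fits. The fitted temperatures were raised by 9.35 °C to agree with UV melts, and four replicates were combined by inverse variance. The underlying data were Cy3 fluorescence images of library hairpins, with annealed Cy3 and quencher oligos, on a sequenced MiSeq flow cell in 50 mM Na-HEPES pH 8.0, 25 mM NaCl, taken in 2.5 °C steps up to 60 °C, normalised to pre-quench Cy3 and to control constructs.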

[2] = melting temperature; fluorescence melt of hairpins on a sequencing array, two-state fit, raised by 9.35 °C to match UV melts; settings: sodium 0.088 M
In short: as §1

| Sequence | folding enthalpy [1] [kcal/mol] | Tm [2] [°C] |
| --- | --- | --- |
| GGGGGAACGAAAGTTCCC (((..(((....)))))) | -8.07 | 64.3 |
| GGGGGCGAAAGCCGGCCC ((((((....)))..))) | -14.3 | 48 |
| GGGGGCGAAAGCCTCCC ((((((....))).))) | -15.7 | 66.1 |
| GGGGGCGAAAGCCTTCCC ((((((....)))..))) | -13.1 | 42.3 |
| GGGGGGAAACCCCC (((((....))))) | -21.5 | 65.9 |
| GGGGGGGGAAACCCCTCC ((.((((....)))).)) | -17.5 | 60.9 |
| GGGGGGGGAAACCCTCCC (((.(((....))).))) | -31.3 | 59.4 |
| GGGGGGGGAAACTCCCCC (((((.(....).))))) | -20.3 | 64.3 |
| GGGGGTGGAAACACTCCC (((.(((....))).))) | -37.6 | 56.5 |
| GGGGTAGGAAACCACCCC (((((.(....).))))) | -30.2 | 50.7 |
| GGGGTCACGAAAGTGCCC (((..(((....)))))) | -21.4 | 58.8 |
| GGGGTCCCGAAAGGGCCC (((..(((....)))))) | -14.6 | 65.3 |
| GGGGTCGAAAGACACCCC ((((((....)))..))) | -12.6 | 61.8 |
| GGGGTCGAAAGACAGCCC ((((((....)))..))) | -16.6 | 46.2 |
| GGGGTCGAAAGACCACCC ((((((....)))..))) | -12.7 | 54.7 |
| GGGGTCGAAAGACGCCC ((((((....))).))) | -18.8 | 57.7 |
| GGGGTCGAAAGACTCCCC ((((((....)))..))) | -22.2 | 54.3 |
| GGGGTCGCGAAAGCGCCC (((..(((....)))))) | -16.4 | 60.7 |
| GGGGTCGGAAACGATCCC (((.(((....))).))) | -48.4 | 59.7 |

| Sequence | folding enthalpy [1] [kcal/mol] | Tm [2] [°C] |
| --- | --- | --- |
| GGGGTCGGAAACGGTCCC (((..((....))..))) | -37.3 | 49.4 |
| GGGGTGGGAAACTGCCCC ((((..(....)..)))) | -30.2 | 51.7 |
| GGGGTTCCGAAAGGACCC (((..(((....)))))) | -32.6 | 56.2 |
| GGGGTTCGAAAGAAGCCC (((.(((....))).))) | -41.5 | 66.3 |
| GGGGTTGGAAACAGCCTC (.((.((....)).)).) | -21.6 | 39.1 |
| GGGGTTTCGAAAGAACCC (((..(((....)))))) | -32.9 | 50.8 |
| GGGTAAGGAAACTTACCC (((((((....))))))) | -44.9 | 58.6 |
| GGGTAAGGAAACTTACTC (.(((((....))))).) | -23.7 | 37.9 |
| GGGTACCGAAAGGTTCCC (((.(((....))).))) | -30.3 | 56.2 |
| GGGTACGAAAGTAGCCCC ((((((....)))..))) | -14.5 | 55 |
| GGGTACGGAAACGTACTC (.(((((....))))).) | -16.1 | 51.2 |
| GGGTACGGAAACGTGCTC (.(.(((....))).).) | -21.5 | 43.1 |
| GGGTAGGGAAACCCACCC ((((.((....)).)))) | -29.2 | 48.3 |
| GGGTAGGGAAACTTACCC (((((.(....).))))) | -29.5 | 45.8 |
| GGGTATCGAAAGATCCCC (((.(((....))).))) | -22.7 | 50.2 |
| GGGTATCGAAAGATGCCC (((.(((....))).))) | -58.7 | 58.2 |
| GGGTATGAAAATACCC ((((((....)))))) | -35.4 | 57.6 |
| GGGTATGGAAACATACCC (((((((....))))))) | -44 | 62.6 |
| GGGTATGGAAACATATCC ((.((((....)))).)) | -39.3 | 44.2 |

— the array DNA melting data of Ke et al. (doi:10.1101/2024.01.08.574731)
